According to BindingDB's records for doi:10.1016/j.bmc.2008.10.024 (National Cancer Institute-Frederick, 2008):

Target: E3 ubiquitin-protein ligase Mdm2 (Homo sapiens, UniProt Q00987)
Experiment: Inhibition of GST fused human Hdm2 assessed as polyubiquitylation by electrochemiluminescence assay
Outline: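 Cell-free ubiquitylation. Lysate GST-Hdm2 captured on glutathione-coated wells for 1 h at RT. E1/UbcH5B were pre-charged with ubiquitin, ATP and DTT in PBS for 30 min, then added with sample for 30 min at RT. Read-out was ruthenium anti-polyubiquitin electrochemiluminescence, normalised between no-inhibitor (0%) and EDTA (100%). Tested at 100–0.02 µg/mL in quadruplicate.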

Sequence of E3 ubiquitin-protein ligase Mdm2 (Q00987 whole entry, the tested form may be a part): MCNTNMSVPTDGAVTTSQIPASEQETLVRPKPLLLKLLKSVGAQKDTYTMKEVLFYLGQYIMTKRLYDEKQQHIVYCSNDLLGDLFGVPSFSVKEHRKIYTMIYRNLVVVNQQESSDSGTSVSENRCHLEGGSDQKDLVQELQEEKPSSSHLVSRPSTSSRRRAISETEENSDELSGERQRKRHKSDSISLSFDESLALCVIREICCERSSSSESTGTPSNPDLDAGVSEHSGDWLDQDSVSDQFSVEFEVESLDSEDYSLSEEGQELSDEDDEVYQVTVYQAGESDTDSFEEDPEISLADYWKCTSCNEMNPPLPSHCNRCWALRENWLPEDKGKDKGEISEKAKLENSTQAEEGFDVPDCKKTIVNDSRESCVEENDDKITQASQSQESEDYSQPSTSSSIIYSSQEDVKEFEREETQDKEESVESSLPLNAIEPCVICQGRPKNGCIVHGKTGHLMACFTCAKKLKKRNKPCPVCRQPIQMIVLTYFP

Question: Which IC50 does the source give for NCCc1c2c(c3c4c(c5ccccc5nc14)C=CN3)OCS2 [Lissoclinidine B] here?
Answer: 58.6 µM
